Shown are actives, neighbours in structure and some others; about 1.7% of the full set was active somewhere.
T cell HTS – modulates CD8 T cell binding to vesicles; 2C CD8+ T cell-vesicle binding, flow cytometry; hits give low values; hit rate 0.068% among 330,000; AID 2052; response (vesicle binding), % at 7 µM;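 active = response, share of CD8 T cells binding vesicles, and their 90th percentile fluorescence all below set limits, cut at about 80% in these data, passing the limit was not always enough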;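 also: values below 100% mean blocked vesicle binding to the CD8+ T cells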
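Incubation: binding step 1.5 h, 37 °C, antibody labelling 20 min, ice; system: murine 2C transgenic CD8+ T lymphocytes; technique: cytometric PE anti-B7-1 and Alexa647 anti-CD8 signals after 1% paraformaldehyde fixation; also added: QL9-charged Drosophila Ld/ICAM-1/B7-1 vesicles; control set: naked versus QL9-loaded vesicles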
Vif imaging – blocks HIV Vif function; AID 602346; HEK293T cells, Vif self-association by quenched fluorescence, imaging, 24 h; inhibition, % at 7.49 µM; hit rate 0.35% among 340,000; in the data active = inhibition above about 50%, passing the limit was not always enough; inconclusive = no clear call, values can overlap the other calls; inactive = below about 31%
Pemphigus Ab inh – human desmoglein-3 autoantibody binding inhibition | P32926 | DSG3-coupled beads, scFv-anti-DSG3-GFP binding, flow cytometry; hits give low values | binding (percent of control), % at 10 µM | hit rate 0.48% among 310,000;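 active = binding more than 3 SD below its plate's average and above zero; inconclusive = below that plate limit but binding exactly zero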;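 also: hits lower antibody fragment binding to DSG3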
Target sequence (P32926 whole entry, looked up, the tested form may be a part): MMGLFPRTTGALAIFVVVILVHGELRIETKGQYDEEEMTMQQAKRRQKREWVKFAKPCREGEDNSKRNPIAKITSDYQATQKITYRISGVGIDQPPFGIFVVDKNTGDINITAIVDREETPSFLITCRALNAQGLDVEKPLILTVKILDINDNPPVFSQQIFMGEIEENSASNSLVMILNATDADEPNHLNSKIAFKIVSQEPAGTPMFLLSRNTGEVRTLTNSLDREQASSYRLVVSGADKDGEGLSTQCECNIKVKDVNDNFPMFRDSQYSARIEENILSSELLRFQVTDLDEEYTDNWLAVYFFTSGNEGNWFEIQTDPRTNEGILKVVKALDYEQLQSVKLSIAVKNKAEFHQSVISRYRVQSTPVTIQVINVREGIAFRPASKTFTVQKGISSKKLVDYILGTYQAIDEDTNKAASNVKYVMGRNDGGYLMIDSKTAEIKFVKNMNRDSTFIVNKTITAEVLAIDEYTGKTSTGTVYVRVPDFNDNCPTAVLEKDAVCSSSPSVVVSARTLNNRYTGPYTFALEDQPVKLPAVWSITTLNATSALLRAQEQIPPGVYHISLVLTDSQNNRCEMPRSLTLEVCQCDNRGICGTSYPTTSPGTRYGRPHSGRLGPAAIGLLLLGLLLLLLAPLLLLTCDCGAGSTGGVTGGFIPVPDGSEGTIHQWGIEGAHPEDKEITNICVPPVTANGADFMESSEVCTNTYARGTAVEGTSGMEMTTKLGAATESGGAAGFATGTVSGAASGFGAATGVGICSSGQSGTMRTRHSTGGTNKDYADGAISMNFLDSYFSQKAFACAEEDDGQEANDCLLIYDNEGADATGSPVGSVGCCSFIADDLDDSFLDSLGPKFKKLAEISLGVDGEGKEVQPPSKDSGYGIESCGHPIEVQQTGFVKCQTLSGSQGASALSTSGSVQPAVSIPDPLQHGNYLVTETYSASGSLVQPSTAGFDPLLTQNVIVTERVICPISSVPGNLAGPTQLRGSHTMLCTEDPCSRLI
Myeloid diff MLP – compounds promoting myeloid differentiation; calls only at 10 µM; ER-HoxA9 myeloid progenitors, lysozyme-GFP differentiation, flow cytometry; hit rate 1% among 360,000;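 active = normalized GFP-positive differentiation at or above the plate's own cutoff, the solvent-only control mean plus 3 SD; inconclusive = no clear call, values can overlap the other calls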;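 also: cells exposed to compound for four days before flow analysis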
Numbers without * were called inactive; i = inactive; ? = inconclusive; nt = not tested or not shown; + = active, no number; ! = not confirmed by another sample.

SMILES | T cell HTS | Vif imaging | Pemphigus Ab inh | Myeloid diff MLP
O=C(O)CCC(=O)c1ccc(C2CCCCCC2)cc1 | nt | 5 | nt | i
COc1ccc(S(=O)(=O)NNC(=O)C23CC4CC(CC(C4)C2)C3)cc1 | 296 | -6 | 109 | i
N=C1S/C(=C\c2cccc3ccccc23)C(=O)N1c1ccc(F)cc1 | 137 | -17 | 90 | +
CCN(CC)Cc1cc(Oc2ccc(O)c(CN(CC)CC)c2)ccc1O | nt | nt | nt | i
COc1cccc(NC(=O)CN(C)C(=O)CCNC(=O)c2ccccc2OC)c1 | nt | -3 | 100 | +
Cn1nc(-c2ccc(Cl)cc2)c2cc(C(=O)NCCCN3CCCC3)sc21 | 342 | 2 | 87 | +
COc1ccc2c(/C=C/c3cc[n+](C)cc3)c[nH]c2c1 | 515 | i | 133 | +
C=CCn1c(O)c(C2=c3ccccc3=NC2=O)s/c1=N/c1nccs1 | 395 | 88* | 81* | i
Cc1cc(C(=O)N/N=C/c2cccs2)n[nH]1 | 232 | -4 | 97 | i
CCOc1ccc2nc(NC(=O)c3ccc(OCC4CCCO4)cc3)sc2c1 (stereo unspecified) | 91 | -11 | 103 | +
CC(C)[C@H](NC(=O)c1ccccc1Cl)C(=O)OCC(=O)NCc1ccc2c(c1)OCO2 | 572 | 18 | 99 | i
CC(C)CC(=O)N1CCN(c2ccc([N+](=O)[O-])c(NCc3ccccc3)c2)CC1 | 456 | -12 | 101 | i
COc1cc(N)ccc1-c1cc2ccccc2oc1=O | 330 | 6 | 91 | i
O=C(/C=C/c1ccc(S(=O)(=O)N2CCOCC2)cc1)Nc1cc(F)ccc1F | 241 | 2 | 87 | i
COc1ccc(NC(=O)C(c2ccc(C(F)(F)F)cc2)n2c(=O)c(-c3cc4ccccc4[nH]3)nc3ccccc32)cc1 (stereo unspecified) | nt | nt | nt | i
COc1ccc(OCC(=O)O/N=C(\N)c2ccc(OC)cc2)cc1 | 608 | 7 | 103 | i
CC(C)(C)NCC(O)COc1ccccc1C1CCCC1 (stereo unspecified) | 97 | 52* | 97 | +
COc1ccc(CCNC(=O)CSc2nc3ccsc3c(=O)n2CC2CCC(C(=O)O)CC2)cc1OC (stereo unspecified) | 210 | 6 | nt | i
COc1ccc2c(c1)c(=O)oc1cc(OCC(=O)NCC3CCC(C(=O)O)CC3)ccc12 (stereo unspecified) | 223 | 55* | -19* | i
CSc1cccc(N2CC(C(=O)NCCC3=CCCCC3)CC2=O)c1 (stereo unspecified) | 189 | 66* | 101 | i
COc1ccc2[nH]c(=O)c(CN(CC3CCCO3)S(=O)(=O)c3ccccc3)cc2c1 (stereo unspecified) | 314 | -2 | 97 | i
CCN1/C(=C/c2ccc3cc(C)ccc3[n+]2CC)Sc2ccc3sccc3c21 | i | 16 | 12 | +
C(=N\NC1=Nc2cccc3cccc1c23)/c1ccccc1 | 268 | 2 | 137 | i
COc1ccc(C2NC(=O)NC(C)=C2C(=O)Nc2cccc(C)c2C)cc1 (stereo unspecified) | 331 | 19 | 100 | i
Cc1occc1C(=O)N/N=C/c1ccc(-c2ccccc2)cc1 | 254 | -3 | 106 | i
SMILES | T cell HTS | Vif imaging | Pemphigus Ab inh | Myeloid diff MLP
CC(=O)N1CCc2cc(S(=O)(=O)CCC(=O)Nc3ccccc3F)ccc21 | 455 | 1 | 99 | +
c1ccc(COc2ncnc3c2ncn3CCCNC2CCN(Cc3ccccc3)CC2)cc1 | nt | -4 | 113 | i
COc1ccc(-n2c(COc3ccc(C)cc3)nnc2SCC(N)=O)cc1 | 361 | 1 | 101 | +
CN1CCC[C@H]1CCNc1ccc2c(=O)c3ccccc3n(C)c2c1 | nt | nt | 150 | +
CNC(=S)NNC(=O)c1oc2nc(-c3ccccc3)cc(C)c2c1N | 216 | -4 | 103 | i
Cc1nc(SCc2ccc(Br)cc2)[nH]c(=O)c1C | 575 | 52* | ? | i
C=C(C)n1c(=O)n(Cc2ccc(C)cc2)c2ccccc21 | 177 | 69* | 101 | i
COCCN1C(=O)/C(=C/c2ccc(N3CCCC3)cc2C)SC1=S | 419 | 2 | 300 | +
O=C(OCc1ccccc1)C1CCCN1C(=O)c1ccccc1[N+](=O)[O-] (stereo unspecified) | 238 | 56* | 101 | i
CCc1cc(/C(Cc2ccc3ccccc3n2)=N\O)c(O)cc1O | 508 | -2 | 86 | i
CC(=O)c1c(C)[nH]c(C(=O)OCC(=O)Nc2cc(C(F)(F)F)ccc2N2CCOCC2)c1C | 224 | -14 | 107 | +
CCCCOC(=O)C1=C(C)NC(=O)NC1c1cccc([N+](=O)[O-])c1 (stereo unspecified) | 256 | 5 | 111 | i
NNc1nc2c(-c3cccc(C(F)(F)F)c3)nnn2c2ccccc12 | 220 | -7 | 106 | +
C=CCN1C(=O)[C@@H]2Cc3c([nH]c4ccccc34)C(c3cc(OC)c(OC)c(OC)c3)N2C1=S (stereo partly specified) | 395 | 31 | 105 | +
CC[n+]1c(/C=C2/C=C(C)CC(C)(C)C2)sc2ccc(OC)cc21 | 304 | -7 | 93 | +
COc1ccccc1CNC(=O)C(=O)NCC1CCCN1S(=O)(=O)c1cc(C)ccc1C (stereo unspecified) | nt | -3 | 106 | i
CCCn1c(=S)[nH]c2cc(C(=O)N3CCN(C4CCCCC4)CC3)ccc2c1=O | 276 | -4 | nt | i
COc1cccc(NC(=S)/C(=C(\[O-])c2ccc(C)c([N+](=O)[O-])c2)[n+]2ccccc2)c1 | 421 | -8 | 96 | +
CC[n+]1c(/C=C/Nc2ccccc2)oc2ccc(OC)cc21 | 277 | 3 | 155 | +
CCOc1ccc(NC(=O)CCC(=O)NNC(=O)COc2ccc(C)cc2Br)cc1 | 317 | -13 | 96 | i
CC(C)=CCC/C(C)=C/CNC(=O)C[C@H]1C[C@H](C(=O)N2CCCCC2)[C@@]2(CCc3ccccc3)c3[nH]c4cc(CCC(=O)N(C)C)ccc4c3CCN2C1=O | nt | -5 | 90 | +
O=C(COC(=O)/C=C/c1ccccc1)Nc1ccc2c(c1)OCCO2 | 318 | 9 | -4.7* | i
Cc1ccc(C(=O)c2coc3cc([N+](=O)[O-])c(O)c([N+](=O)[O-])c23)cc1 | 654 | 8 | 20* | i
CC(C1CC2CCC1C2)N1CC(O)=C(c2nc3ccccc3[nH]2)C1=N (stereo unspecified) | 160 | -2 | 99 | +
O=C(O)COc1ccccc1C=NNc1ccc([N+](=O)[O-])cc1S(=O)(=O)Nc1ccc(Cl)cc1 | 247 | 2 | 121 | i
SMILES | T cell HTS | Vif imaging | Pemphigus Ab inh | Myeloid diff MLP
CSCCC(C(=O)NC1CCCC1)n1c(C2CCCC2)nc2ccccc21 (stereo unspecified) | nt | nt | nt | i
Cc1ccc(S(=O)(=O)/N=C2/C=C(Sc3ncn[nH]3)C(=O)c3ccccc32)cc1 | 810 | 0 | 94* | ?
COc1ccc([C@H]2CC(=O)C=C(c3ccc(OC)cc3OC)C2)cc1 | 262 | 55* | 97 | ?
CC(C)(C)c1ccc(OCCCC(=O)NC2=NCCS2)cc1 | 313 | -3 | -19* | i
Cc1ccc(-c2nc3sc(C#N)c(N)n3c(=O)c2C#N)cc1 | 560 | 2 | 68* | i
CCCOc1ccc(CNC(=O)c2ccc3c(c2)N(CC)CCS3)cc1 | i | -8 | 90 | +

Screening results: PubChem, several laboratories
